According to ChEMBL document CHEMBL3124820, “Design, synthesis and biological evaluation of hetero-aromatic moieties substituted pyrrole-2-carbonitrile derivatives as dipeptidyl peptidase IV inhibitors” (Eur J Med Chem, 2014):

How the values were obtained:
Mus musculus [1] = experiment: Antidiabetic activity in C57BKS db/db mouse assessed as blood glucose level at 50 mg/kg/day administered for 5 weeks followed by glucose challenge at 6 hrs starvation of post last dose measured immediately by OGTT (reference value: 25 +/- 1.2 mmol/L); type: functional
How it was run: (§1)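 C57BKS db/db mice received 5, 15 or 50 mg/kg/day for 5 weeks. Vehicle was 0.5% methylcellulose at 10 mL/kg/day. In week 5, mice were fasted 6 h and given an oral glucose load of 1.5 g/kg, then blood glucose was recorded over the glucose tolerance test. Data are mean ± SE, compared with Student's t-test.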

Mus musculus [2] = experiment: Antidiabetic activity in C57BKS db/db mouse assessed as blood glucose level at 50 mg/kg/day administered for 5 weeks followed by glucose challenge at 6 hrs starvation of post last dose measured at 60 mins by OGTT (reference value: 30.2 +/- 1.5 mmol/L); type: functional; how it was run: as §1
[3] = biological target: Voltage-gated inwardly rectifying potassium channel KCNH2 (Homo sapiens, UniProt Q12809); experiment: Inhibition of human ERG expressed in CHO-ZG cells after 20 mins by FluxOR thallium assay
Mus musculus [4] = experiment: Antidiabetic activity in ICR mouse assessed as decrease in blood glucose AUC (0 to 120 mins) at 15 mg/kg administered for 30 mins prior to glucose challenge measured after 4 hrs by OGTT relative to vehicle-treated control; type: functional; set-up: scale not given: the % may be the effect or the level left
How it was run: (§2)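 ICR mice were fasted 16 h and given one dose in 0.5% methylcellulose vehicle (10 mL/kg). An oral glucose load of 2.5 g/kg followed; methods state 30 min after dosing, the figure legend 4 h.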

[5] = AUC (0 to infinity) in Sprague-Dawley rat at 50 mg/kg, po; type: ADME, organism-based; set-up: time infinity, dose 50 mg/kg, route oral; conditions: plasma
How it was run: (§3)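 Sprague-Dawley rats were dosed orally or intravenously, and blood was sampled after dosing. Plasma was separated by centrifugation and deproteinized with methanol containing an internal standard. The supernatant was diluted with methanol, centrifuged again and quantified by LC/MS/MS.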

[6] = Cmax in Sprague-Dawley rat at 20 mg/kg, iv; type: ADME, organism-based; set-up: dose 20 mg/kg, route intravenous; conditions: in vivo; how it was run: as §3
[7] = Half life in Sprague-Dawley rat at 50 mg/kg, po; type: ADME, organism-based; set-up: dose 50 mg/kg, route oral; conditions: in vivo; how it was run: as §3
[8] = Oral bioavailability in Sprague-Dawley rat at 50 mg/kg; type: ADME, organism-based; conditions: in vivo; how it was run: as §3
Mus musculus [9] = experiment: Antidiabetic activity in C57BKS db/db mouse assessed as blood glucose level at 5 mg/kg/day administered for 5 weeks followed by glucose challenge at 6 hrs starvation of post last dose measured at 120 mins by OGTT (reference value: 28.1 +/- 1.3 mmol/L); type: functional; how it was run: as §1
[10] = AUC (0 to t) in Sprague-Dawley rat at 50 mg/kg, po; type: ADME, organism-based; set-up: dose 50 mg/kg, route oral; conditions: plasma; how it was run: as §3
[11] = AUC (0 to t) in Sprague-Dawley rat at 20 mg/kg, iv; type: ADME, organism-based; set-up: dose 20 mg/kg, route intravenous; conditions: plasma; how it was run: as §3
[12] = Mean residence time in Sprague-Dawley rat at 20 mg/kg, iv; type: ADME, organism-based; set-up: dose 20 mg/kg, route intravenous; conditions: in vivo; how it was run: as §3
[13] = Apparent clearance in Sprague-Dawley rat at 20 mg/kg, iv; type: ADME, organism-based; set-up: dose 20 mg/kg, route intravenous; conditions: in vivo, read-out: CL(app) (converted); how it was run: as §3
Mus musculus [14] = experiment: Antidiabetic activity in C57BKS db/db mouse assessed as blood glucose level at 5 mg/kg/day administered for 5 weeks followed by glucose challenge at 6 hrs starvation of post last dose measured at 60 mins by OGTT (reference value: 30.2 +/- 1.5 mmol/L); type: functional; how it was run: as §1
[15] = Tmax in Sprague-Dawley rat at 50 mg/kg, po; type: ADME, organism-based; set-up: dose 50 mg/kg, route oral; conditions: in vivo
How it was run: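 Sprague-Dawley rats dosed orally (i.v. arm run in parallel). Blood collected after dosing and centrifuged to plasma. Plasma deproteinized with methanol containing an internal standard, centrifuged, and the supernatant diluted in methanol and recentrifuged. Drug levels in the supernatant quantified by LC/MS/MS, and Tmax taken from the plasma concentration-time profile.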

[16] = Cmax in Sprague-Dawley rat at 50 mg/kg, po; type: ADME, organism-based; set-up: dose 50 mg/kg, route oral; conditions: in vivo; how it was run: as §3
Mus musculus [17] = experiment: Antidiabetic activity in C57BKS db/db mouse assessed as blood glucose level at 15 mg/kg/day administered for 5 weeks followed by glucose challenge at 6 hrs starvation of post last dose measured at 30 mins by OGTT (reference value: 46.6 +/- 2.2 mmol/L); type: functional; how it was run: as §1
Mus musculus [18] = experiment: Antidiabetic activity in C57BKS db/db mouse assessed as blood glucose level at 15 mg/kg/day administered for 5 weeks followed by glucose challenge at 6 hrs starvation of post last dose measured at 120 mins by OGTT (reference value: 28.1 +/- 1.3 mmol/L); type: functional; how it was run: as §1
[19] = Mean residence time in Sprague-Dawley rat at 50 mg/kg, po; type: ADME, organism-based; set-up: dose 50 mg/kg, route oral; conditions: in vivo; how it was run: as §3
Mus musculus [20] = experiment: Antidiabetic activity in C57BKS db/db mouse assessed as blood glucose level at 15 mg/kg/day administered for 5 weeks followed by glucose challenge at 6 hrs starvation of post last dose measured at 90 mins by OGTT (reference value: 27.2 +/- 1.3 mmol/L); type: functional; how it was run: as §1
Mus musculus [21] = experiment: Antidiabetic activity in C57BKS db/db mouse assessed as blood glucose level at 50 mg/kg/day administered for 5 weeks followed by glucose challenge at 6 hrs starvation of post last dose measured at 90 mins by OGTT (reference value: 27.2 +/- 1.3 mmol/L); type: functional; how it was run: as §1
CYP2C9 = CYP2C9 (Homo sapiens, UniProt P11712); experiment: Inhibition of CYP2C9 (unknown origin) at 100 uM relative to control; type: ADME
[22] = Half life in Sprague-Dawley rat at 20 mg/kg, iv; type: ADME, organism-based; set-up: dose 20 mg/kg, route intravenous; conditions: in vivo; how it was run: as §3
[23] = Tmax in Sprague-Dawley rat at 20 mg/kg, iv; type: ADME, organism-based; set-up: dose 20 mg/kg, route intravenous; conditions: in vivo; how it was run: as §3
Mus musculus [24] = experiment: Antidiabetic activity in C57BKS db/db mouse assessed as blood glucose level at 15 mg/kg/day administered for 5 weeks followed by glucose challenge at 6 hrs starvation of post last dose measured immediately by OGTT (reference value: 25 +/- 1.2 mmol/L); type: functional; how it was run: as §1
Mus musculus [25] = experiment: Antidiabetic activity in C57BKS db/db mouse assessed as blood glucose level at 5 mg/kg/day administered for 5 weeks followed by glucose challenge at 6 hrs starvation of post last dose measured at 90 mins by OGTT (reference value: 27.2 +/- 1.3 mmol/L); type: functional; how it was run: as §1
Mus musculus [26] = experiment: Antidiabetic activity in ICR mouse assessed as decrease in blood glucose AUC (0 to 120 mins) administered for 30 mins prior to glucose challenge measured after 4 hrs by OGTT; type: functional, organism-based
How it was run: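 ICR mice fasted 16 h, then given a single dose of 15 or 50 mg/kg; vehicle 0.5% methylcellulose (10 mL/kg), LAF237 30 mg/kg as positive control. Oral glucose 2.5 g/kg given 30 min after dosing (legend says 4 h). Blood glucose read at 0, 15, 30, 60, 90, 120 min for AUC0–120. Mean ± SE, n = 10; Student's t-test.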

Mus musculus [27] = experiment: Antidiabetic activity in C57BKS db/db mouse assessed as blood glucose level at 50 mg/kg/day administered for 5 weeks followed by glucose challenge at 6 hrs starvation of post last dose measured at 30 mins by OGTT (reference value: 46.6 +/- 2.2 mmol/L); type: functional; how it was run: as §1
Mus musculus [28] = experiment: Antidiabetic activity in C57BKS db/db mouse assessed as blood glucose level at 50 mg/kg/day administered for 5 weeks followed by glucose challenge at 6 hrs starvation of post last dose measured at 120 mins by OGTT (reference value: 28.1 +/- 1.3 mmol/L); type: functional; how it was run: as §1
Mus musculus [29] = experiment: Antidiabetic activity in C57BKS db/db mouse assessed as blood glucose level at 5 mg/kg/day administered for 5 weeks followed by glucose challenge at 6 hrs starvation of post last dose measured immediately by OGTT (reference value: 25 +/- 1.2 mmol/L); type: functional; how it was run: as §1
Mus musculus [30] = experiment: Antidiabetic activity in C57BKS db/db mouse assessed as blood glucose level at 5 mg/kg/day administered for 5 weeks followed by glucose challenge at 6 hrs starvation of post last dose measured at 30 mins by OGTT (reference value: 46.6 +/- 2.2 mmol/L); type: functional; how it was run: as §1
Mus musculus [31] = experiment: Antidiabetic activity in ICR mouse assessed as decrease in blood glucose AUC (0 to 120 mins) at 50 mg/kg administered for 30 mins prior to glucose challenge measured after 4 hrs by OGTT relative to vehicle-treated control; type: functional; set-up: scale not given: the % may be the effect or the level left; how it was run: as §2
Mus musculus [32] = experiment: Antidiabetic activity in C57BKS db/db mouse assessed as blood glucose level at 15 mg/kg/day administered for 5 weeks followed by glucose challenge at 6 hrs starvation of post last dose measured at 60 mins by OGTT (reference value: 30.2 +/- 1.5 mmol/L); type: functional; how it was run: as §1
CYP3A4 = CYP3A4 (Homo sapiens, UniProt P08684); experiment: Inhibition of CYP3A4 (unknown origin) at 100 uM relative to control; type: ADME
[33] = AUC (0 to infinity) in Sprague-Dawley rat at 20 mg/kg, iv; type: ADME, organism-based; set-up: time infinity, dose 20 mg/kg, route intravenous; conditions: plasma; how it was run: as §3

CYP3A4, sequence (P08684 whole entry): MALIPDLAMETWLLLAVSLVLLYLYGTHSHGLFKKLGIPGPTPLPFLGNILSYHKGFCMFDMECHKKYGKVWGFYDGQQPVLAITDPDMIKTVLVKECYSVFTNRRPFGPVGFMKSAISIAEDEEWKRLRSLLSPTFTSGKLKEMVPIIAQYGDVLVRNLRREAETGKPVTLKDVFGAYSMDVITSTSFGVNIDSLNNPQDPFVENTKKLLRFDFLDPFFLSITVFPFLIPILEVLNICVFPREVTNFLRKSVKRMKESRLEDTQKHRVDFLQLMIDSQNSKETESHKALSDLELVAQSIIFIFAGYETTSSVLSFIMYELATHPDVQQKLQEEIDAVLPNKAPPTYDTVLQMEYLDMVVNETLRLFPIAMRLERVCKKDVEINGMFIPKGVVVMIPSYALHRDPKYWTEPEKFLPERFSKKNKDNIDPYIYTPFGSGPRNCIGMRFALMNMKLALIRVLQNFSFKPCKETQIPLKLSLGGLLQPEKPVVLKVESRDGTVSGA
CYP2C9, sequence (P11712 whole entry): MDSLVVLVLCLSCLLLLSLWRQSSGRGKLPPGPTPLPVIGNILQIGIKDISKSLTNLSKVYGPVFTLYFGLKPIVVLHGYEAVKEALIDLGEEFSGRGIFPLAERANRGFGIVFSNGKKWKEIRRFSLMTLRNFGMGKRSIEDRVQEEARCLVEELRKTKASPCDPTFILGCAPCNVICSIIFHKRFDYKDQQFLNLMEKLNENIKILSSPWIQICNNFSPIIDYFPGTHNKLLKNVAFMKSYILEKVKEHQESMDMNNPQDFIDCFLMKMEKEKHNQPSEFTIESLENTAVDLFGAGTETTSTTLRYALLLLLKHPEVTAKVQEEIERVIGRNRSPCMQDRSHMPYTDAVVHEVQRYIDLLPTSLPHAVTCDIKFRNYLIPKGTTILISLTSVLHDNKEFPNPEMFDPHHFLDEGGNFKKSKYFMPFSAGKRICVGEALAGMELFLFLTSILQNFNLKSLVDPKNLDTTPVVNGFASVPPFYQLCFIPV
Voltage-gated inwardly rectifying potassium channel KCNH2, sequence (Q12809 whole entry): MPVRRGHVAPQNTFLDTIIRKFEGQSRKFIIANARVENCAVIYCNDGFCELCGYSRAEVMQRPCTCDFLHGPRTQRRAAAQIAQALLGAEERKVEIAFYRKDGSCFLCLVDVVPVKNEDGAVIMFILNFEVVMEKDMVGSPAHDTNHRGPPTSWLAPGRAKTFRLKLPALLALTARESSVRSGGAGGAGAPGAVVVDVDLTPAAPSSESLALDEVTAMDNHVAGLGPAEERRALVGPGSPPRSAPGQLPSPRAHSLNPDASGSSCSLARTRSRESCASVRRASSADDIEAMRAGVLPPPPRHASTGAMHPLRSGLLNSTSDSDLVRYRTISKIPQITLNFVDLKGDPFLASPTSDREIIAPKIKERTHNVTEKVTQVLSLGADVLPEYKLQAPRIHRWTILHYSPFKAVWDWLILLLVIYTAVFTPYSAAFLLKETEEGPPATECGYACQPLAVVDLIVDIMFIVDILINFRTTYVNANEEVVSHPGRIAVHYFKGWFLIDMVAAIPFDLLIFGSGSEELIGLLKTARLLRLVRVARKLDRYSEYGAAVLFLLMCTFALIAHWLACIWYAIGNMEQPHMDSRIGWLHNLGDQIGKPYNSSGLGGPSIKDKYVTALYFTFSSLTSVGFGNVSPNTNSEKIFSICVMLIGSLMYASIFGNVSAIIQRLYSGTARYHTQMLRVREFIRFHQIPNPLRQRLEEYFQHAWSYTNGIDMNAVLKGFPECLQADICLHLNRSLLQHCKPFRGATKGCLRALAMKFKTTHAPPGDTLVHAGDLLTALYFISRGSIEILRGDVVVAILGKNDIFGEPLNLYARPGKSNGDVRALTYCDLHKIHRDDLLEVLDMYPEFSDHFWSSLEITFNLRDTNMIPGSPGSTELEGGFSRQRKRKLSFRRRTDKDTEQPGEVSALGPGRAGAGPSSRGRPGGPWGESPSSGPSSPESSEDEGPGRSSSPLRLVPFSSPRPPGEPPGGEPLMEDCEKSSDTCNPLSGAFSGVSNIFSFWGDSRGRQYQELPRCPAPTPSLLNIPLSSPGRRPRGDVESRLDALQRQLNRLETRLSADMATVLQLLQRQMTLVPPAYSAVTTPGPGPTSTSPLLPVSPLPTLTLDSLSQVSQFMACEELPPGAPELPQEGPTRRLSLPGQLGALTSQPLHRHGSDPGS

N#C[C@@H]1C[C@H](F)CN1C(=O)[C@@H](N)Cc1cscn1
Activity (Mus musculus [1]): 18.1 mmol/L
Activity (Mus musculus [2]): 19.9 mmol/L
IC50 [3]: 177 µM
Activity (Mus musculus [4]): 10.7%
AUC(0-inf) [5]: 2840 ng·h/mL
Cmax [6]: 2960 ng/mL
half-life [7]: 1.45 h
bioavailability [8]: 37.8%
Activity (Mus musculus [9]): 24.5 mmol/L
AUC(0-t) [10]: 2730 ng·h/mL
AUC(0-t) [11]: 2890 ng·h/mL
MRT [12]: 1.48 h
clearance [13]: 116 mL/min/kg
Activity (Mus musculus [14]): 27.5 mmol/L
Tmax [15]: 0.3 h
Cmax [16]: 2710 ng/mL
Activity (Mus musculus [17]): 41.3 mmol/L
Activity (Mus musculus [18]): 20.6 mmol/L
MRT [19]: 1.47 h
Activity (Mus musculus [20]): 20.8 mmol/L
Activity (Mus musculus [21]): 20.5 mmol/L
inhibition at 100 µM (CYP2C9): 11.2%
half-life [22]: 2.27 h
Tmax [23]: 0.3 h
Activity (Mus musculus [24]): 18 mmol/L
Activity (Mus musculus [25]): 24.1 mmol/L
Activity (Mus musculus [26]): Dose-dependent effect
Activity (Mus musculus [27]): 38 mmol/L
Activity (Mus musculus [28]): 20.4 mmol/L
Activity (Mus musculus [29]): 21.5 mmol/L
Activity (Mus musculus [30]): 45.1 mmol/L
Activity (Mus musculus [31]): 12.8%
Activity (Mus musculus [32]): 21.8 mmol/L
inhibition at 100 µM (CYP3A4): 7.4%
AUC(0-inf) [33]: 2900 ng·h/mL
